Each molecule was assayed on BV-2 (assay: Anti-inflammatory activity in mouse BV2 cells assessed as reduction in LPS-induced nitric oxide production by Griess assay).
Format: functional, cell-based
Method in brief: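 NO release from LPS-stimulated BV-2 cells was measured by the Griess reaction, and IC50 values were derived. SMT (2-methyl-2-thiopseudourea, sulfate) served as the positive control. Data come from three experiments. The procedure otherwise follows a previously published method.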

| Structure (SMILES) | IC50 [µM] |
| --- | --- |
| C/C=C(/C)C(=O)O[C@H]1C(C)=C[C@]23C(=O)[C@@H](C=C(C)[C@@H](O)[C@]12O)[C@H]1[C@@H](C[C@H]3C)[C@@]1(C)COC(=O)/C(C)=C/C | 28.6 |
| C[C@H]1C(=O)CC[C@]2(C)[C@@H]1CC[C@@]13CC[C@@H](C[C@H]12)[C@](O)(CO)C3 | > 50 |
| CC1=C2[C@@H](O)C3=C(C[C@H]2OC1=O)[C@@]1(C)[C@H](CC3)C(C)(C)CC[C@@H]1O | > 50 |
| CO[C@H]1[C@H]2[C@@H]([C@@H](OC(C)=O)[C@@H](C)C(=O)[C@@]34C[C@H](C)[C@H](OC(C)=O)[C@]3(/C=C(\C)[C@H]1O)O4)C2(C)C | > 50 |
| CC(=O)O[C@@H]1[C@@H]2[C@H]([C@H](OC(=O)c3ccccc3)[C@H](OC(C)=O)/C(C)=C/[C@@]34O[C@@]3(C[C@H](C)[C@@H]4OC(C)=O)C(=O)[C@@H]1C)C2(C)C | > 50 |
| C=C1C[C@@]23CC[C@@H]4C(C)(C)[C@@H](O)CC[C@@]4(C)[C@@H]2C[C@@H]1[C@@H](O)C3=O | > 50 |
| C/C=C(/C)C(=O)O[C@@H]1/C(C)=C/[C@@]23O[C@@]2(C[C@H](C)[C@@H]3O)C(=O)[C@H](C)[C@H](OC(C)=O)[C@@H]2[C@H]([C@@H]1OC)C2(C)C | > 50 |
| C=C[C@@]1(C)C=C2CC[C@@H]3[C@@](C)(O)[C@H](O)CC[C@@]3(C)[C@@H]2C[C@@H]1O | > 50 |
| CC(=O)OC[C@]1(C)C(=O)CC[C@@]2(C)[C@@H]3C[C@@H]4CC[C@@]3(CC[C@@H]21)C[C@@]4(O)CO | > 50 |
| C=C[C@]1(C)C=C2CC[C@H]3[C@](C)(C=O)[C@@H](O)CC[C@]3(C)[C@H]2CC1 [SANDARACOPIMARADIENOLAL] | > 50 |

Now from value to molecule:

| IC50 [µM] | Structure (SMILES) |
| --- | --- |
| 3.7 | CSC(=N)N |
| > 50 | CC(=O)O[C@H]1C2=C(C[C@H]3OC(=O)C(C)=C13)[C@@]1(C)[C@H](CC2)C(C)(C)CC[C@@H]1O |
| > 50 | C=C1C[C@@]23CC[C@@H]4C(C)(C)C(=O)CC[C@@]4(C)[C@@H]2C[C@@H]1[C@@H](O)C3=O |
| 32.6 | CCC(C)C(=O)OC[C@]1(C)C(=O)CC[C@@]2(C)[C@@H]3CC[C@@H]4C[C@@]3(CC[C@@H]21)C[C@@]4(O)CO (stereo partly specified) |
| 32.3 | C=C[C@@]1(C)C=C2CC[C@@H]3[C@@](C)(C=O)[C@H](O)CC[C@@]3(C)[C@@H]2C[C@@H]1O |
| > 50 | C=C1C[C@@]23CC[C@@H]4C(C)(C)[C@H](O)CC[C@@]4(C)[C@@H]2C[C@@H]1[C@@H](O)C3=O |
| 38.4 | CC1=C2C=C3CC[C@@H]4C(C)(C)CC[C@H](O)[C@@]4(C)[C@@H]3C[C@@H]2OC1=O |
| > 50 | CC1=C2C=C3CC[C@@H]4[C@@](C)(CO)CC[C@H](O)[C@@]4(C)[C@@H]3C[C@H]2OC1=O |
| 14.5 | C/C=C(/C)C(=O)O[C@H]1C(C)=C[C@]23C(=O)[C@@H](C=C(C)[C@@H](O)[C@]12O)[C@H]1[C@@H](C[C@H]3C)[C@@]1(C)COC(=O)c1ccccc1 |
| 19.3 | C/C=C(\C)C(=O)OC[C@]1(C)C(=O)CC[C@@]2(C)[C@@H]3CC[C@@H]4C[C@@]3(CC[C@@H]21)C[C@@]4(O)CO |
| 12 | CC(=O)O[C@H]1CCC(C)(C)[C@H]2CCC3=CC4=C(C)C(=O)O[C@@H]4C[C@H]3[C@]12C |

From ChEMBL document CHEMBL4330169, “Bioactive Diterpenoids from the Stems of Euphorbia royleana” (J Nat Prod, 2019)
